Source: ChEMBL document CHEMBL1806448, “Optimization of a pyrazole hit from FBDD into a novel series of indazoles as ketohexokinase inhibitors” (Bioorg Med Chem Lett, 2011)

System: not listed separately
Test: Bioavailability in rat at 10 mg/kg, po after 24 hrs
Settings: in vivo

SMILES	bioavailability [%]
CCc1nn(-c2ccccc2)c2cc(N3CCN(C4CCNC4)CC3)ccc12 (configuration not stated)	72.4
CCc1nn(-c2ccccc2)c2cc(N3CC4CNCC4C3)ccc12 (configuration not stated)	98.8

System: not listed separately
Test: Clearance in rat at 2 mg/kg, iv after 24 hrs
Type: ADME, organism-based
Set-up: dose 2 mg/kg, route intravenous
Settings: in vivo
In short: (§1)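 Rat pharmacokinetics over 24 h. Oral dose 10 mg/kg and iv dose 2 mg/kg.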

SMILES	clearance [mL/min/kg]
CCc1nn(-c2ccccc2)c2cc(N3CCN(C4CCNC4)CC3)ccc12 (configuration not stated)	21.2
CCc1nn(-c2ccccc2)c2cc(N3CC4CNCC4C3)ccc12 (configuration not stated)	28.9

System: not listed separately
Test: Inhibition of sodium channel at 10 uM
Settings: not given

SMILES	inhibition [%]
CCc1nn(-c2ccccc2)c2cc(N3CCN(C4CCNCC4)CC3)ccc12	61

System: not listed separately
Test: Volume of distribution at steady state in rat at 2 mg/kg, iv after 24 hrs
Type: ADME, organism-based
Set-up: dose 2 mg/kg, route intravenous
Settings: in vivo, read-out: Vdss
In short: as §1

SMILES	Vd [L/kg]
CCc1nn(-c2ccccc2)c2cc(N3CCN(C4CCNC4)CC3)ccc12 (configuration not stated)	13.9
CCc1nn(-c2ccccc2)c2cc(N3CC4CNCC4C3)ccc12 (configuration not stated)	7.81

Target: T1, Ketohexokinase (Homo sapiens, UniProt P50053)
T1 sequence (P50053 whole entry): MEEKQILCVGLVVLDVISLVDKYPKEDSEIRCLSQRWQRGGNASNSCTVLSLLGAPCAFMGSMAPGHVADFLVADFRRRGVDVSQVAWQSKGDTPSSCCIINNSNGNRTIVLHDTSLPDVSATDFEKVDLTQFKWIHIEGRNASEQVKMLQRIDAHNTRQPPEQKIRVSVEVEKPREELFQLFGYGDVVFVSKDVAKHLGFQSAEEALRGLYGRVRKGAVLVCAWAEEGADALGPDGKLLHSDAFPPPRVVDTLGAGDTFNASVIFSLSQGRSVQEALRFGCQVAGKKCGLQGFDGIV
Test: Inhibition of KHK-mediated conversion of D-fructose to fructose-1-phosphate after 60 mins by high throughput mass spectrometry analysis
Settings: not given
In short: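 KHK enzyme assay at 25 °C with 200 µM fructose, 100 µM ATP and 2 nM KHK under steady-state conditions for 60 min. Fructose-1-P product read out by high-throughput mass spectrometry (RapidFire). 12-point dose–response curve used to derive IC50. 384-well format.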

SMILES	IC50 [nM]
COc1ccc(-n2nc(SC)c3ccc(C4=CCNCC4)cc32)cc1	87
CCc1nn(-c2ccccc2)c2cc(N3CCN(C4CCNC4)CC3)ccc12 (configuration not stated)	920
CSc1nn(-c2ccccc2)c2c(OCC3CCNCC3)cccc12	240
CSc1nn(-c2cccc(C)c2)c2cc(C3=CCNCC3)ccc12	34
CSc1nn(-c2ccc(F)cc2)c2cc(C3=CCNCC3)ccc12	23
CSc1nn(-c2ccccc2)c2cc(C3=CCNCC3)ccc12	80
CSc1nn(-c2ccc([N+](=O)[O-])cc2)c2cc(C3=CCNCC3)ccc12	480
CCc1nc(-c2ccccc2)n2cc(N3CCNCC3)ccc12	> 20000
CSc1nn(-c2ccccc2)c2cc(-c3ccncc3)ccc12	> 10000
CSc1nn(-c2ccccc2)c2cc(NC(=O)CC3CCNCC3)ccc12	680
CSc1nn(-c2ccccc2)c2cc(C3CCNCC3)ccc12	330
Cn1nc(-c2ccccc2)c2cc(N3CCNCC3)ccc21	1280
CSc1nn(-c2ccccc2)c2c(C3=CCNCC3)cccc12	11500
CSc1nn(-c2cccc(F)c2)c2cc(C3=CCNCC3)ccc12	42
CSc1nn(-c2ccccc2)c2cc(N3CCN(C4CCNCC4)CC3)ccc12	670
CSc1nn(-c2ccccc2)c2c(OC3CCNCC3)cccc12	1680

System: not listed separately
Test: Half life in rat at 10 mg/kg, po after 24 hrs
Type: ADME, organism-based
Set-up: dose 10 mg/kg, route oral
Settings: in vivo
In short: as §1

SMILES	half-life [h]
CCc1nn(-c2ccccc2)c2cc(N3CCN(C4CCNC4)CC3)ccc12 (configuration not stated)	19.6
CCc1nn(-c2ccccc2)c2cc(N3CC4CNCC4C3)ccc12 (configuration not stated)	3.41

System: not listed separately
Test: Cmax in rat at 10 mg/kg, po after 24 hrs
Type: ADME, organism-based
Set-up: dose 10 mg/kg, route oral
Settings: in vivo
In short: as §1

SMILES	Cmax [ng/mL]
CCc1nn(-c2ccccc2)c2cc(N3CCN(C4CCNC4)CC3)ccc12 (configuration not stated)	399
CCc1nn(-c2ccccc2)c2cc(N3CC4CNCC4C3)ccc12 (configuration not stated)	619

System: not listed separately
Test: Metabolic stability in rat liver microsomes assessed as compound remaining after 10 mins
Type: ADME, Microsome
Settings: read-out: Stability

SMILES	remaining at 10 min [%]
CSc1nn(-c2ccc(F)cc2)c2cc(C3=CCNCC3)ccc12	105
CSc1nn(-c2ccccc2)c2cc(C3=CCNCC3)ccc12	72
CSc1nn(-c2cccc(F)c2)c2cc(C3=CCNCC3)ccc12	96

System: Rattus norvegicus
Test: AUClast in rat at 10 mg/kg, po after 24 hrs
Type: ADME, organism-based, Plasma
Set-up: time < 24 hr, dose 10 mg/kg, route oral
Settings: in vivo
In short: as §1

SMILES	AUClast [ng·h/mL]
CCc1nn(-c2ccccc2)c2cc(N3CCN(C4CCNC4)CC3)ccc12 (configuration not stated)	4890
CCc1nn(-c2ccccc2)c2cc(N3CC4CNCC4C3)ccc12 (configuration not stated)	5680
